Measured values published in ChEMBL document CHEMBL1275598, “In vitro activity of ceftaroline against community-associated methicillin-resistant, vancomycin-intermediate, vancomycin-resistant, and daptomycin-nonsusceptible Staphylococcus aureus isolates” (2010).
Converted amounts (≈) assume the structure as drawn. “And” between values parts separate entries of the source, which are not always exact repeats. Equal values may be shown once.

Legend:
Type in all cases: functional
[1] = system: Staphylococcus aureus; assay: Antimicrobial activity against vancomycin intermediate Staphylococcus aureus NRS-51 expressing SCCmec type 2 element by microdilution method
Outline: (§1)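 MIC by broth microdilution in cation-adjusted Mueller-Hinton broth, following CLSI guidelines; antibiotic powders reconstituted per CLSI. Read visually as the lowest drug concentration well with no visible growth. S. aureus ATCC 29213 and E. faecalis ATCC 29212 served as control strains. CA-MRSA: hospital patients culture-positive within 48 h of admission. DNSSA: patient blood isolates. VISA: obtained from the NARSA program.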

[2] = system: Staphylococcus aureus; assay: Antimicrobial activity against vancomycin resistant Staphylococcus aureus VRS-9 expressing SCCmec type 2 element by microdilution method
Outline: (§2)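 Broth microdilution per CLSI in cation-adjusted Mueller-Hinton broth. Antibiotic powders were reconstituted per CLSI. The MIC was read visually as the lowest drug concentration with no visible growth. S. aureus ATCC 29213 and E. faecalis ATCC 29212 served as control strains. VISA and VRSA isolates came from the NARSA program.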

[3] = system: Staphylococcus aureus; assay: Antimicrobial activity against vancomycin intermediate Staphylococcus aureus NRS-26 expressing SCCmec type 2 element by microdilution method; outline: as §1
[4] = system: Staphylococcus aureus; assay: Antimicrobial activity against community-acquired methicillin-resistant Staphylococcus aureus by microdilution method; outline: as §1
[5] = system: Staphylococcus aureus; assay: Antimicrobial activity against vancomycin-intermediate Staphylococcus aureus by microdilution method; outline: as §2
[6] = system: Staphylococcus aureus; assay: Antimicrobial activity against vancomycin intermediate Staphylococcus aureus NRS-73 expressing SCCmec type 4d element by microdilution method; outline: as §1
[7] = system: Staphylococcus aureus; assay: Bactericidal activity against daptomycin-nonsusceptible Staphylococcus aureus assessed as antibiotic concentration that reduced the number of viable cells by =>99.9% by colony count method
Outline: (§3)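 MBC per CLSI guidelines. It was taken as the antibiotic concentration giving ≥99.9% reduction in viable cells, based on colony counts from the growth control well and rejection values from Pearson's tables.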

[8] = system: Staphylococcus aureus; assay: Bactericidal activity against community-acquired methicillin-resistant Staphylococcus aureus assessed as antibiotic concentration that reduced the number of viable cells by =>99.9% by colony count method
Outline: (§4)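 MBC per CLSI following microdilution in cation-adjusted Mueller-Hinton broth. Defined as the concentration giving ≥99.9% reduction in viable cells, judged from colony counts of the growth control well against Pearson rejection-value tables. CA-MRSA isolates were hospital patients' isolates with positive MRSA culture within 48 h of admission.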

[9] = system: Staphylococcus aureus; assay: Antimicrobial activity against vancomycin resistant Staphylococcus aureus VRS-8 expressing SCCmec element by microdilution method; outline: as §2
[10] = system: Staphylococcus aureus; assay: Antimicrobial activity against vancomycin resistant Staphylococcus aureus VRS-1 expressing SCCmec type 2 element by microdilution method; outline: as §2
[11] = system: Staphylococcus aureus; assay: Antimicrobial activity against methicillin-resistant Staphylococcus aureus
[12] = system: Staphylococcus aureus; assay: Antimicrobial activity against vancomycin intermediate Staphylococcus aureus NRS-126 expressing SCCmec type 2 element by microdilution method; outline: as §1
[13] = system: Staphylococcus aureus; assay: Antimicrobial activity against vancomycin intermediate Staphylococcus aureus NRS-17 expressing SCCmec type 2 element by microdilution method; outline: as §1
[14] = system: Staphylococcus aureus; assay: Bactericidal activity against vancomycin-intermediate Staphylococcus aureus assessed as antibiotic concentration that reduced the number of viable cells by =>99.9% by colony count method; outline: as §3
[15] = system: Staphylococcus aureus; assay: Antimicrobial activity against vancomycin intermediate Staphylococcus aureus NRS-3 expressing SCCmec type 2 element by microdilution method; outline: as §1
[16] = system: Staphylococcus aureus; assay: Antimicrobial activity against vancomycin intermediate Staphylococcus aureus NRS-404 expressing SCCmec type 2 element by microdilution method; outline: as §1
[17] = system: Staphylococcus aureus; assay: Antimicrobial activity against vancomycin intermediate Staphylococcus aureus NRS-22 expressing SCCmec type 2 element by microdilution method; outline: as §1
[18] = system: Staphylococcus aureus; assay: Antimicrobial activity against vancomycin resistant Staphylococcus aureus VRS-10 expressing SCCmec type 2 element by microdilution method; outline: as §2
[19] = system: Staphylococcus aureus; assay: Antimicrobial activity against vancomycin intermediate Staphylococcus aureus NRS-18 expressing SCCmec type 2 element by microdilution method; outline: as §1
[20] = system: Staphylococcus aureus; assay: Bactericidal activity against community-acquired methicillin-resistant Staphylococcus aureus expressing SCCmec type 4a element assessed as antibiotic concentration that reduced the number of viable cells by =>99.9% by colony count method; outline: as §4
[21] = system: Staphylococcus aureus; assay: Bactericidal activity against vancomycin-resistant Staphylococcus aureus assessed as antibiotic concentration that reduced the number of viable cells by =>99.9% by colony count method; outline: as §4
[22] = system: Staphylococcus aureus; assay: Antimicrobial activity against vancomycin resistant Staphylococcus aureus VRS-5 expressing SCCmec type 2 element by microdilution method; outline: as §2
[23] = system: Staphylococcus aureus; assay: Antimicrobial activity against vancomycin intermediate Staphylococcus aureus NRS-24 expressing SCCmec type 2 element by microdilution method; outline: as §1
[24] = system: Staphylococcus aureus; assay: Antimicrobial activity against vancomycin intermediate Staphylococcus aureus NRS-118 expressing SCCmec type 1 element by microdilution method; outline: as §1
[25] = system: Staphylococcus aureus; assay: Antimicrobial activity against vancomycin intermediate Staphylococcus aureus NRS-74 expressing SCCmec type 2 element by microdilution method; outline: as §1
[26] = system: Staphylococcus aureus; assay: Antimicrobial activity against vancomycin resistant Staphylococcus aureus VRS-3 expressing SCCmec type 4 element by microdilution method; outline: as §2
[27] = system: Staphylococcus aureus; assay: Antimicrobial activity against vancomycin resistant Staphylococcus aureus VRS-7 expressing SCCmec element by microdilution method; outline: as §2
[28] = system: Staphylococcus aureus; assay: Antimicrobial activity against community-acquired methicillin-resistant Staphylococcus aureus expressing SCCmec type 4a element by microdilution method; outline: as §1
[29] = system: Staphylococcus aureus; assay: Antimicrobial activity against vancomycin intermediate Staphylococcus aureus NRS-23 expressing SCCmec type 2 element by microdilution method; outline: as §1
[30] = system: Staphylococcus aureus; assay: Antimicrobial activity against vancomycin resistant Staphylococcus aureus VRS-2 expressing SCCmec type 2 element by microdilution method; outline: as §2
[31] = system: Staphylococcus aureus; assay: Antimicrobial activity against vancomycin intermediate Staphylococcus aureus NRS-19 expressing SCCmec type 2 element by microdilution method; outline: as §1
[32] = system: Staphylococcus aureus; assay: Antimicrobial activity against vancomycin intermediate Staphylococcus aureus NRS-68 expressing SCCmec type 2 element by microdilution method; outline: as §1
[33] = system: Staphylococcus aureus; assay: Antimicrobial activity against vancomycin intermediate Staphylococcus aureus NRS-27 expressing SCCmec type 2 element by microdilution method; outline: as §1
[34] = system: Staphylococcus aureus; assay: Antimicrobial activity against vancomycin intermediate Staphylococcus aureus NRS-4 expressing SCCmec type 2 element by microdilution method; outline: as §1
[35] = system: Staphylococcus aureus; assay: Antimicrobial activity against vancomycin resistant Staphylococcus aureus VRS-4 expressing SCCmec type 4 element by microdilution method; outline: as §2
[36] = system: Staphylococcus aureus; assay: Antimicrobial activity against vancomycin intermediate Staphylococcus aureus NRS-76 expressing SCCmec type 2 element by microdilution method; outline: as §2
[37] = system: Staphylococcus aureus; assay: Antimicrobial activity against vancomycin-resistant Staphylococcus aureus by microdilution method; outline: as §2
[38] = system: Staphylococcus aureus; assay: Antimicrobial activity against vancomycin intermediate Staphylococcus aureus NRS-402 expressing SCCmec type 2 element by microdilution method; outline: as §1
[39] = system: Staphylococcus aureus; assay: Antimicrobial activity against community-acquired methicillin-resistant Staphylococcus aureus expressing SCCmec type 4 element by microdilution method; outline: as §1
[40] = system: Staphylococcus aureus; assay: Antimicrobial activity against daptomycin-nonsusceptible Staphylococcus aureus by microdilution method; outline: as §1
[41] = system: Staphylococcus aureus; assay: Antimicrobial activity against community-acquired methicillin-resistant Staphylococcus aureus expressing SCCmec type 2 element by microdilution method; outline: as §1
[42] = system: Staphylococcus aureus; assay: Antimicrobial activity against vancomycin intermediate Staphylococcus aureus NRS-403 expressing SCCmec type 2 element by microdilution method; outline: as §1
[43] = system: Staphylococcus aureus; assay: Bactericidal activity against community-acquired methicillin-resistant Staphylococcus aureus expressing SCCmec type 4 element assessed as antibiotic concentration that reduced the number of viable cells by =>99.9% by colony count method; outline: as §4
[44] = system: Staphylococcus aureus; assay: Antimicrobial activity against vancomycin resistant Staphylococcus aureus VRS-6 expressing SCCmec type 2 element by microdilution method; outline: as §2

Which results are given for `CCO/N=C(\C(=O)N[C@@H]1C(=O)N2C(C(=O)[O-])=C(Sc3nc(-c4cc[n+](C)cc4)cs3)CS[C@H]12)c1nsc(NP(=O)(O)O)n1` [CEFTAROLINE FOSAMIL]?
MIC [1]: 1 µg/mL (≈ 1.46 µM); MIC [2]: 0.25 µg/mL (≈ 0.365 µM); MIC [3]: 0.25 µg/mL (≈ 0.365 µM); MIC50 [4]: 0.5 µg/mL (≈ 0.73 µM); MIC90 [4]: 1 µg/mL (≈ 1.46 µM); MIC50 [5]: 0.5 µg/mL (≈ 0.73 µM); MIC90 [5]: 1 µg/mL (≈ 1.46 µM); MIC [6]: 0.5 µg/mL (≈ 0.73 µM); MBC [7]: 0.74 µg/mL and 0.25 µg/mL; MBC50 [7]: 1 µg/mL (≈ 1.46 µM); MBC50 [8]: 0.5 µg/mL (≈ 0.73 µM); MBC ([8]; Staphylococcus aureus): 0.25 µg/mL (≈ 0.365 µM); MIC [9]: 0.12 µg/mL (≈ 0.175 µM); MIC [10]: 1 µg/mL (≈ 1.46 µM); MIC [11]: 0.12 µg/mL (≈ 0.175 µM); MIC [12]: 1 µg/mL (≈ 1.46 µM); MIC [13]: 0.5 µg/mL (≈ 0.73 µM); MBC50 [14]: 1 µg/mL (≈ 1.46 µM); MBC90 [14]: 1 µg/mL (≈ 1.46 µM); MBC ([14]; Staphylococcus aureus): 0.5 µg/mL (≈ 0.73 µM); MIC [15]: 1 µg/mL (≈ 1.46 µM); MIC [16]: 0.5 µg/mL (≈ 0.73 µM); MIC [17]: 0.5 µg/mL (≈ 0.73 µM); MIC [18]: 0.5 µg/mL (≈ 0.73 µM); MIC [19]: 0.5 µg/mL (≈ 0.73 µM); MBC90 [20]: 0.5 µg/mL (≈ 0.73 µM); MBC50 [21]: 0.5 µg/mL (≈ 0.73 µM); MBC ([21]; Staphylococcus aureus): 0.12 µg/mL (≈ 0.175 µM); MIC [22]: 0.5 µg/mL (≈ 0.73 µM); MIC [23]: 0.5 µg/mL (≈ 0.73 µM); MIC [24]: 1 µg/mL (≈ 1.46 µM); MIC [25]: 0.25 µg/mL (≈ 0.365 µM); MIC [26]: 0.5 µg/mL (≈ 0.73 µM); MIC [27]: 0.12 µg/mL (≈ 0.175 µM); MIC90 [28]: 0.5 µg/mL (≈ 0.73 µM); MIC [29]: 0.5 µg/mL (≈ 0.73 µM); MIC [30]: 0.5 µg/mL (≈ 0.73 µM); MIC [31]: 0.5 µg/mL (≈ 0.73 µM); MIC [32]: 0.5 µg/mL (≈ 0.73 µM); MIC [33]: 0.5 µg/mL (≈ 0.73 µM); MIC [34]: 0.5 µg/mL (≈ 0.73 µM); MIC [35]: 0.5 µg/mL (≈ 0.73 µM); MIC [36]: 0.25 µg/mL (≈ 0.365 µM); MIC50 [37]: 0.5 µg/mL (≈ 0.73 µM); MIC90 [37]: 0.5 µg/mL (≈ 0.73 µM); MIC [38]: 0.5 µg/mL (≈ 0.73 µM); MIC90 [39]: 0.25 µg/mL (≈ 0.365 µM); MIC [40]: 0.55 µg/mL and 0.25 µg/mL; MIC50 ([40]; Staphylococcus aureus): 0.5 µg/mL (≈ 0.73 µM); MIC90 [41]: 1 µg/mL (≈ 1.46 µM); MIC [42]: 0.5 µg/mL (≈ 0.73 µM); MBC90 [43]: 0.5 µg/mL (≈ 0.73 µM); MIC [44]: 0.5 µg/mL (≈ 0.73 µM)
